Measured values from paper PMC3508427 (The British journal of nutrition, 2009).

How the values were obtained:
[1] = Plasma pharmacokinetics of total flavanones; type: in vivo, human; conditions: fruit or juice
Outline: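 Randomised cross-over in twenty volunteers on a flavonoid-avoidance diet, given single orange juice (300 g) or fruit portions. Drinking withheld 1·5 h and eating 4 h. Heparinised blood taken at 15, 30, 45 min and 1–48 h, centrifuged, and ascorbate added (final 1 mM). Plasma (pH 5·0) hydrolysed with β-glucuronidase and sulfatase for 2 h at 37°C. Total naringenin and hesperetin measured by C18 SPE and reversed-phase HPLC.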

[2] = type: in vivo, human; conditions: orange juice, n 129, linear model
Outline: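 Extended cohort of 129 subjects given a single 300 g orange juice dose. Urine collected as 24 h fractions: the day before, then for 48 h after, into bottles holding 1 g ascorbic acid. Volumes recorded. Urine (pH 5·0) hydrolysed with β-glucuronidase (10 000 units) and sulfatase (1000 units) for 2 h at 37°C, with galangin as internal standard. Measured by C18 SPE and HPLC, expressed as % of flavanone dose.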

[3] = cited from earlier work
[4] = cited from earlier work; remark: listed apart in the source

| time of major peak in plasma profile [1] | decrease in urinary excretion between the ages of 20 and 80 years [2] [%] | SMILES | time to peak plasma concentration [3] | mean urinary yield [4] [%] |
| --- | --- | --- | --- | --- |
| about 6 h | 4 | COc1ccc([C@@H]2CC(=O)c3c(O)cc(O)cc3O2)cc1O [hesperetin] | – | – |
| – | – | OC[C@H]1O[C@@H](Oc2cc3c(O)cc(O)cc3[o+]c2-c2ccc(O)cc2)[C@H](O)[C@@H](O)[C@@H]1O [pelargondin-3-glucoside] | about 1 h | – |
| – | – | C[C@@H]1O[C@@H](OC[C@H]2O[C@@H](Oc3c(-c4ccc(O)c(O)c4)oc4cc(O)cc(O)c4c3=O)[C@H](O)[C@@H](O)[C@@H]2O)[C@H](O)[C@H](O)[C@H]1O [rutin, quercetin rutinoside] | about 6 h | – |
| – | – | COc1ccc([C@@H]2CC(=O)c3c(O)cc(O[C@@H]4O[C@H](CO[C@@H]5O[C@@H](C)[C@H](O)[C@@H](O)[C@H]5O)[C@@H](O)[C@H](O)[C@H]4O)cc3O2)cc1O [hesperidin, 7-O-rutinoside of hesperetin] | about 6 h | > 8 |
| about 6 h | – | O=C1C[C@@H](c2ccc(O)cc2)Oc2cc(O)cc(O)c21 [naringenin] | – | – |
| – | – | C[C@@H]1O[C@@H](O[C@H]2[C@H](Oc3cc(O)c4c(c3)O[C@H](c3ccc(O)cc3)CC4=O)O[C@H](CO)[C@@H](O)[C@@H]2O)[C@H](O)[C@H](O)[C@H]1O [naringin] | about 6 h | > 8 |
